Measured values reported in ChEMBL document CHEMBL2440089, “CoMFA studies and in vitro evaluation of some 3-substituted benzylthio quinolinium salts as anticryptococcal agents” (Bioorg Med Chem, 2013).

Key:
[1] = test system: Cryptococcus neoformans; assay: Antifungal activity against Cryptococcus neoformans ATCC 90113 by CLSI method; format: functional, organism-based
In short: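 Test samples in DMSO were serially diluted in saline and run in duplicate in Sabouraud dextrose broth, with final concentrations starting at 20 μg/mL. Absorbance at 530 nm was read before and after incubation. Each plate carried growth, solvent and media-blank controls, with amphotericin B as the drug control. IC50 (50% inhibition relative to controls) was obtained by curve fitting.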

[2] = test system: Vero; assay: Cytotoxicity against african green monkey Vero cells after 48 hrs by Neutral Red dye assay; format: cell-based; conditions: chlorocebus sabaeus
In short: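 Kidney […] (VERO) cells were seeded at 25,000 cells/well and incubated for 24 h, then exposed to samples for 48 h. Viable cells were counted by Neutral Red dye uptake. IC50 was taken from growth-inhibition versus concentration curves. Doxorubicin served as the positive control and DMSO as the vehicle control.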

[3] = test system: Vero; assay: Cytotoxicity against african green monkey Vero cells at 10 ug/ml after 48 hrs by Neutral Red dye assay; format: cell-based; conditions: chlorocebus sabaeus

| SMILES | IC50 ([1]; read-out: IC50) | IC50 ([1]; read-out: pIC50 (converted)) | Activity [2] | Activity [3] |
| --- | --- | --- | --- | --- |
| Cc1ccc(CSc2cc3ccccc3[n+](CCCCCC3CCCCC3)c2)cc1.[I-] | 458 nM | 458 nM | 6.78 µM | – |
| [I-].[O-][S+](c1cc2ccccc2[n+](CCCCCc2ccccc2)c1)c1ccccc1C(F)(F)F (stereo not given) | 9250 nM | 9250 nM | – | Non-toxic |
| Fc1ccc(CSc2cc3ccccc3[n+](CCCCCC3CCCCC3)c2)cc1.[I-] | 677 nM | 678 nM | – | Non-toxic |
| Fc1cccc(Sc2cc3ccccc3[n+](CCCCCC3CCCCC3)c2)c1.[I-] | 13200 nM | 13200 nM | 1.23 µM | – |
| Cc1cccc(CSc2cc3ccccc3[n+](CCCCCC3CCCCC3)c2)c1.[I-] | 769 nM | 769 nM | 4.95 µM | – |
| [I-].[O-][S+](c1ccc(Br)cc1)c1cc2ccccc2[n+](CCCCCc2ccccc2)c1 (stereo not given) | 14900 nM | – | – | Non-toxic |
| COc1ccc(Sc2cc3ccccc3[n+](CCCCCC3CCCCC3)c2)cc1.[I-] | 731 nM | 731 nM | 7.67 µM | – |
| Fc1ccccc1CSc1cc2ccccc2[n+](CCCCCC2CCCCC2)c1.[I-] | 948 nM | 948 nM | – | Non-toxic |
| FC(F)(F)c1ccccc1Sc1cc2ccccc2[n+](CCCCCC2CCCCC2)c1.[I-] | 3740 nM | 3740 nM | – | Non-toxic |
| COc1cccc(Sc2cc3ccccc3[n+](CCCCCC3CCCCC3)c2)c1.[I-] | 18500 nM | 18500 nM | 8.22 µM | – |
| COc1ccc(CSc2cc3ccccc3[n+](CCCCCC3CCCCC3)c2)cc1.[I-] | 2150 nM | 2150 nM | – | Non-toxic |
| FC(F)(F)c1ccc(CSc2cc3ccccc3[n+](CCCCCC3CCCCC3)c2)cc1.[I-] | 416 nM | 417 nM | 7.94 µM | – |
| Brc1ccc(CSc2cc3ccccc3[n+](CCCCCC3CCCCC3)c2)cc1.[I-] | 369 nM | 370 nM | – | Non-toxic |
| C[C@@H]1[C@H](O)[C@@H](C)/C=C/C=C/C=C/C=C/C=C/C=C/C=C/[C@H](O[C@@H]2O[C@H](C)[C@@H](O)[C@H](N)[C@@H]2O)C[C@@H]2O[C@](O)(C[C@@H](O)C[C@@H](O)[C@H](O)CC[C@@H](O)C[C@@H](O)CC(=O)O[C@H]1C)C[C@H](O)[C@H]2C(=O)O [AMPHOTERICIN B] | 422 nM | – | 7.03 µM | – |
| Cc1ccccc1Sc1cc2ccccc2[n+](CCCCCC2CCCCC2)c1.[I-] | – | – | 7.53 µM | – |
| FC(F)(F)c1cccc(Sc2cc3ccccc3[n+](CCCCCC3CCCCC3)c2)c1.[I-] | – | – | – | Non-toxic |
| [I-].c1ccc(Sc2cc3ccccc3[n+](CCCCCC3CCCCC3)c2)cc1 | – | – | 8.89 µM | – |
| Cc1cccc(Sc2cc3ccccc3[n+](CCCCCC3CCCCC3)c2)c1.[I-] | – | – | 6.96 µM | – |
| CC(C)(C)c1ccc(CSc2cc3ccccc3[n+](CCCCCC3CCCCC3)c2)cc1.[I-] | 883 nM | 883 nM | – | Non-toxic |

| SMILES | IC50 ([1]; read-out: IC50) | IC50 ([1]; read-out: pIC50 (converted)) | Activity [2] | Activity [3] |
| --- | --- | --- | --- | --- |
| Cc1ccc(Sc2cc3ccccc3[n+](CCCCCC3CCCCC3)c2)cc1.[I-] | – | – | 5.27 µM | – |
| Brc1ccccc1CSc1cc2ccccc2[n+](CCCCCC2CCCCC2)c1.[I-] | 1130 nM | 1130 nM | – | Non-toxic |
| Oc1cccc(Sc2cc3ccccc3[n+](CCCCCC3CCCCC3)c2)c1.[I-] | 2340 nM | 2340 nM | – | Non-toxic |
| COc1cccc(CSc2cc3ccccc3[n+](CCCCCC3CCCCC3)c2)c1.[I-] | 606 nM | 607 nM | – | Non-toxic |
| COc1ccccc1CSc1cc2ccccc2[n+](CCCCCC2CCCCC2)c1.[I-] | 623 nM | 624 nM | – | Non-toxic |
| Clc1ccc(CSc2cc3ccccc3[n+](CCCCCC3CCCCC3)c2)cc1.[I-] | 88 nM | 88.3 nM | 2.3 µM | – |
| [I-].[O-][S+](c1ccc(F)cc1)c1cc2ccccc2[n+](CCCCCc2ccccc2)c1 (stereo not given) | 27500 nM | 27500 nM | – | Non-toxic |
| Brc1cccc(CSc2cc3ccccc3[n+](CCCCCC3CCCCC3)c2)c1.[I-] | 360 nM | 361 nM | – | Non-toxic |
| [I-].[O-][S+](c1cc2ccccc2[n+](CCCCCc2ccccc2)c1)c1ccccc1Br (stereo not given) | 9080 nM | 9080 nM | – | Non-toxic |
| FC(F)(F)c1ccc(Sc2cc3ccccc3[n+](CCCCCC3CCCCC3)c2)cc1.[I-] | – | – | – | Non-toxic |
| Oc1ccc(Sc2cc3ccccc3[n+](CCCCCC3CCCCC3)c2)cc1.[I-] | – | – | – | Non-toxic |
| Oc1ccc(CSc2cc3ccccc3[n+](CCCCCC3CCCCC3)c2)cc1.[I-] | 9040 nM | 9040 nM | – | Non-toxic |
| C[n+]1c2ccccc2cc2[n-]c3ccccc3c21 [CRYPTOLEPINE] | 43300 nM | 43300 nM | 8.88 µM | – |
| Clc1ccccc1CSc1cc2ccccc2[n+](CCCCCC2CCCCC2)c1.[I-] | 1350 nM | 1350 nM | – | Non-toxic |
| Fc1cccc(CSc2cc3ccccc3[n+](CCCCCC3CCCCC3)c2)c1.[I-] | 711 nM | 711 nM | – | Non-toxic |
| Oc1ccccc1Sc1cc2ccccc2[n+](CCCCCC2CCCCC2)c1.[I-] | – | – | 17.4 µM | – |
| [I-].c1ccc(CSc2cc3ccccc3[n+](CCCCCC3CCCCC3)c2)cc1 | 301 nM | 301 nM | – | Non-toxic |
| [I-].[O-][S+](c1ccc(C(F)(F)F)cc1)c1cc2ccccc2[n+](CCCCCc2ccccc2)c1 (stereo not given) | 10000 nM | – | 21.4 µM | – |
| [I-].[O-][S+](c1cccc(C(F)(F)F)c1)c1cc2ccccc2[n+](CCCCCc2ccccc2)c1 (stereo not given) | 10900 nM | 10900 nM | – | Non-toxic |
